According to ChEMBL document CHEMBL1177884, “1,2-ethane bis-1-amino-4-benzamidine is active against several brain insult and seizure challenges through anti-NMDA mechanisms targeting the 3H-TCP binding site and antioxidant action” (Eur J Med Chem, 2010):
Activity calls are given as the source filed them.

Tests used:
[1] = tested on: Mus musculus; assay: Neurotoxicity in Swiss mouse assessed as inability of animal to maintain on rotarod […], ip after 1 hr by rotarod test; type: toxicity, organism-based; settings: in vivo
How it was run: (§1)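 Minimal acute neurotoxicity assessed by rotarod: mouse placed on a 1 inch knurled rod rotating at 6 rpm, at 15 min, 30 min, 1 h or 4 h after ip dosing in methylcellulose. Scored as the percentage of animals toxic, in bands (75–100%, 50–75%, 25–50%, 0–25%, none).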

[2] = tested on: Mus musculus; assay: Neurotoxicity in Swiss mouse assessed as inability of animal to maintain on rotarod […], ip after 4 hrs by rotarod test; type: toxicity, organism-based; settings: in vivo; how it was run: as §1
[3] = tested on: Mus musculus; assay: Anticonvulsant activity in OF1 mouse assessed as protection against NMDA-induced seizures at 49 mg/kg,; type: functional
How it was run: (§2)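 Normally fed OF1 mice. Compound given ip 1 hr before ip NMDA (137 mg/kg). Protection scored as no seizures over 4 hours after NMDA and no death within 48 hours. […] At 49 mg/kg, the read-out was the NMDA seizure threshold.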

[4] = tested on: Mus musculus; assay: Neurotoxicity in Swiss mouse assessed as inability of animal to maintain on rotarod […], ip after 15 mins by rotarod test; type: toxicity, organism-based; settings: in vivo; how it was run: as §1
[5] = tested on: Mus musculus; assay: Anxiolytic activity against OF1 mouse assessed as increase in number of crossings of photocell activity meter at 30 mg/kg, ip administered 1 hr before testing measured for 3 mins; settings: route intraperitoneal
[6] = tested on: Mus musculus; assay: Neurotoxicity in Swiss mouse assessed as inability of animal to maintain on rotarod at 30 mg/kg, ip after 4 hrs by rotarod test; type: toxicity, organism-based; settings: in vivo
How it was run: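 Minimal acute neurotoxicity assessed by rotarod: mouse placed on a 1 inch knurled rod rotating at 6 rpm, at 15 min, 30 min, 1 h or 4 h after ip dosing in methylcellulose.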

[7] = tested on: Mus musculus; assay: Antinociceptive activity against thermal-stimulus induced pain reflex in OF1 mouse assessed as maximal possible effect at 30 mg/kg, ip after 45 mins by hot plate assay; type: functional; settings: route intraperitoneal
How it was run: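 OF1 mice given compound ip 45 min before testing, then placed on a hot plate at 55 ± 1 °C. Latency to a pain reflex (vocalization, paw lick, hindpaw flick or jump) recorded, with a 30 s cut-off. Latencies converted to % maximum possible effect. Mean ± SD, 6 treated vs 6 untreated mice per dose.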

[8] = tested on: Mus musculus; assay: Anticonvulsant activity in Swiss mouse assessed as inhibition of ScPTZ-induced seizures at 100 mg/kg, ip after 30 mins; type: functional, organism-based; design: dose 100 mg/kg
How it was run: (§3)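 Mice dosed ip with compound in methylcellulose at 30, 100 or 300 mg/kg. MES or subcutaneous pentylenetetrazol seizure tests run 30 min and 4 h after dosing, and occasionally at 15 min and 1 h. Activity scored as the percentage of animals protected, in bands (75–100%, 50–75%, 25–50%, 0–25%, none).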

[9] = Antioxidant activity assessed as inhibition of pyrogallol autooxidation; type: functional; design: concentration or dose not given beside the values; settings: dose or concentration not given here
How it was run: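 Pyrogallol autooxidation followed at 420 nm in pH 7.4 TRIS saline (5 mM TRIS, 50 mM NaCl). Compound at 0.5 mM final, from a 50 mM DMSO stock; DMSO alone served as blank. Reaction started with 0.75 mM pyrogallol. Percent inhibition calculated from rates over the first 2 min. Mean of three separate determinations.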

[10] = tested on: Mus musculus; assay: Antinociceptive activity against thermal-stimulus induced pain reflex in OF1 mouse assessed as maximal possible effect at 60 mg/kg, ip after 45 mins by hot plate assay; settings: route intraperitoneal
[11] = tested on: Mus musculus; assay: Neurotoxicity in Swiss mouse assessed as inability of animal to maintain on rotarod […], ip after 4 hr by rotarod test; type: toxicity, organism-based; settings: in vivo; how it was run: as §1
[12] = tested on: Mus musculus; assay: Neurotoxicity in Swiss mouse assessed as inability of animal to maintain on rotarod at 300 mg, ip after 30 mins by rotarod test; type: toxicity, organism-based; settings: in vivo, 0.5 h; how it was run: as §1
[13] = tested on: Mus musculus; assay: Neuroprotective activity against ibotenate-induced focal cerebral injury in Swiss mouse assessed as reduction in size of lesions in grey matter at 4 ug/kg, ip; type: functional; design: scale not given: the % may be the effect or the level left
How it was run: (§4)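 Swiss mouse pups anesthetized with isoflurane, then given 10 µg ibotenate by stereotaxic injection into the right frontoparietal area as two 1 µl boluses. Compound in DMSO given ip at 4 µg/kg; controls received DMSO ip. Brains fixed 5 days later. Lesion maximal diameter in white and cortical grey matter measured on cresyl-violet-stained serial coronal sections, 15 µm thick. ANOVA with Bonferroni test.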

[14] = tested on: Mus musculus; assay: Neuroprotective activity against ibotenate-induced focal cerebral injury in Swiss mouse assessed as reduction in size of lesions in white matter at 4 ug/kg, ip; type: functional; design: scale not given: the % may be the effect or the level left; how it was run: as §4
[15] = biological target: Glutamate NMDA receptor; assay: Displacement of [3H]TCP from NMDA receptor in rat cerebral cortex
[16] = tested on: Mus musculus; assay: Anticonvulsant activity against magnesium deprivation mediated audiogenic seizure in OF1 mouse assessed as duration of recovery at 6 mg/kg, ip; type: functional; settings: route intraperitoneal
[17] = tested on: Mus musculus; assay: Anxiolytic activity against OF1 mouse assessed as increase in number of crossings of photocell activity meter at 5 mg/kg, ip administered 1 hr before testing measured for 3 mins; settings: route intraperitoneal
[18] = tested on: Mus musculus; assay: Anticonvulsant activity against magnesium deprivation mediated audiogenic seizure in OF1 mouse assessed as duration of cunvulsions at 6 mg/kg, ip; type: functional; settings: route intraperitoneal
[19] = tested on: Mus musculus; assay: Anticonvulsant activity in Swiss mouse assessed as inhibition of maximal electroshock-induced seizures at 300 mg/kg, ip after 4 hrs; type: functional, organism-based; design: dose 300 mg/kg; how it was run: as §3
[20] = tested on: Mus musculus; assay: Anticonvulsant activity in Swiss mouse assessed as inhibition of maximal electroshock-induced seizures at 100 mg/kg, ip after 4 hrs; type: functional, organism-based; design: dose 100 mg/kg; how it was run: as §3
[21] = tested on: Mus musculus; assay: Toxicity in OF1 mouse assessed as rectal temperature at 30 mg/kg; type: organism-based; design: dose 30 mg/kg; settings: in vivo
How it was run: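 Rectal temperature measured in mice given 30 mg/kg ip, 1 hr before testing.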

[22] = tested on: Mus musculus; assay: Anticonvulsant activity in Swiss mouse assessed as inhibition of ScPTZ-induced seizures at 30 mg/kg, ip after 30 mins; type: functional, organism-based; design: dose 30 mg/kg
How it was run: (§5)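 Mice dosed ip with compound in methylcellulose at 30, 100 or 300 mg/kg. MES or subcutaneous pentylenetetrazol seizure tests run 30 min and 4 h after dosing, and occasionally at 15 min and 1 h.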

[23] = tested on: Mus musculus; assay: Anticonvulsant activity against magnesium deprivation mediated audiogenic seizure in OF1 mouse assessed as duration of latency plus wide running period at 6 mg/kg, ip; type: functional; settings: route intraperitoneal
[24] = tested on: Mus musculus; assay: Anticonvulsant activity in Swiss mouse assessed as inhibition of maximal electroshock-induced seizures at 30 mg/kg, ip after 4 hrs; type: functional, organism-based; design: dose 30 mg/kg; how it was run: as §5
[25] = tested on: Mus musculus; assay: Anticonvulsant activity in Swiss mouse assessed as inhibition of ScPTZ-induced seizures at 300 mg/kg, ip after 30 mins; type: functional; design: scale not given: the % may be the effect or the level left; settings: route intraperitoneal; how it was run: as §3
[26] = tested on: Mus musculus; assay: Anticonvulsant activity in Swiss mouse assessed as inhibition of ScPTZ-induced seizures at 100 mg/kg, ip after 4 hrs; type: functional, organism-based; design: dose 100 mg/kg; how it was run: as §3
[27] = tested on: Mus musculus; assay: Anticonvulsant activity in Swiss mouse assessed as inhibition of maximal electroshock-induced seizures at 100 mg/kg, ip after 30 mins; type: functional, organism-based; design: dose 100 mg/kg; how it was run: as §3
[28] = tested on: Mus musculus; assay: Neurotoxicity in Swiss mouse assessed as inability of animal to maintain on rotarod at 100 mg, ip after 30 mins by rotarod test; type: toxicity, organism-based; settings: in vivo, 0.5 h; how it was run: as §1
[29] = tested on: Mus musculus; assay: Anticonvulsant activity in Swiss mouse assessed as inhibition of ScPTZ-induced seizures at 30 mg/kg, ip after 4 hrs; type: functional, organism-based; design: dose 30 mg/kg; how it was run: as §5
[30] = tested on: Mus musculus; assay: Anticonvulsant activity in Swiss mouse assessed as inhibition of maximal electroshock-induced seizures at 300 mg/kg, ip after 30 mins; type: functional, organism-based; design: dose 300 mg/kg; how it was run: as §3
[31] = tested on: Mus musculus; assay: Anticonvulsant activity in Swiss mouse assessed as inhibition of ScPTZ-induced seizures at 300 mg/kg, ip after 4 hrs; type: functional, organism-based; design: dose 300 mg/kg; how it was run: as §3
[32] = tested on: Mus musculus; assay: Anticonvulsant activity in Swiss mouse assessed as inhibition of maximal electroshock-induced seizures at 30 mg/kg, ip after 30 mins; type: functional, organism-based; design: dose 30 mg/kg; how it was run: as §5
[33] = tested on: Mus musculus; assay: Anticonvulsant activity in Swiss mouse assessed as inhibition of ScPTZ-induced seizures at 100 mg/kg, ip after 1 hr; type: functional; design: scale not given: the % may be the effect or the level left; settings: route intraperitoneal; how it was run: as §3
[34] = organism: Mus musculus; assay: Anticonvulsant activity in OF1 mouse assessed as protection against NMDA-induced seizures; type: functional; how it was run: as §2
[35] = tested on: Mus musculus; assay: Anticonvulsant activity in Swiss mouse assessed as inhibition of ScPTZ-induced seizures at 100 mg/kg, ip after 15 mins; type: functional; design: scale not given: the % may be the effect or the level left; settings: route intraperitoneal; how it was run: as §3
[36] = tested on: Mus musculus; assay: Anxiolytic activity against OF1 mouse assessed as increase in number of crossings of photocell activity meter at 10 mg/kg, ip administered 1 hr before testing measured for 3 mins; settings: route intraperitoneal

Compound | Activity [1] | Activity [2] | Activity [4] | Activity [6] | Activity [8] | inhibition [9] | Activity [11] | Activity [12] | Activity [19] | Activity [20] | Activity [22] | Activity [24] | Activity [25] | Activity [26] | Activity [27] | Activity [28] | Activity [29] | Activity [30] | Activity [31] | Activity [32] | other results
N=C(N)c1ccc(NCCNc2ccc(C(=N)N)cc2)cc1 | 75% | 25% | 50% | Non-toxic | inactive | 36.3% | Non-toxic | 75% | inactive | inactive | inactive | inactive | 75% | inactive | inactive | 25% | inactive | inactive | inactive | inactive | Activity [3]: >10%; Activity [5]: 13.3; Activity [7]: 31.17%; Activity [10]: 70.33%; Activity [13]: 49%; Activity [14]: 69%; IC50 [15]: 1400 nM; Time [16]: 50.3 s; Activity [17]: 103.3; Time [18]: 1.4 s; T [21]: 35.7 °C; Time [23]: 4.75 s; Activity [33]: 75%; ED50 [34]: 6 mg/kg; Activity [35]: 75%; Activity [36]: 90.5
N=C(N)c1ccc(N)cc1 | – | – | – | – | – | < 5% | – | – | – | – | – | – | – | – | – | – | – | – | – | – | –
CN(CCNc1ccc(C(=N)N)cc1)c1ccc(C(=N)N)cc1.Cl.Cl | – | – | – | Non-toxic | inactive | 17.5% | Non-toxic | 75% | – | inactive | inactive | inactive | – | inactive | inactive | 75% | inactive | – | – | inactive | –
CN(CCN(C)c1ccc(C(=N)N)cc1)c1ccc(C(=N)N)cc1 | 25% | Non-toxic | 50% | Non-toxic | inactive | 51% | Non-toxic | 75% | inactive | inactive | inactive | inactive | 75% | inactive | inactive | 25% | inactive | inactive | inactive | inactive | –
CCN(CCNc1ccc(C(=N)N)cc1)c1ccc(C(=N)N)cc1.Cl.Cl | – | – | – | Non-toxic | – | 28.8% | – | 75% | – | – | – | inactive | – | – | – | 75% | inactive | – | – | inactive | –
